Measurements pooled from the literature.
Protocols differ between the studies behind these lines.
Target: Cytochrome P450 3A4 (CYP3A4, Homo sapiens, UniProt P08684)
Observed: enzyme activity
Mode: inhibitor

Compound | assay | test system | conditions | measurement | result
COc1cc2c(c(OC)c1OC)-c1c(cc3c(c1OC)OCO3)C[C@H](C)[C@](C)(O)[C@H]2OC(=O)c1ccccc1 |  |  | 15 min, pH 7.4 | IC50 | 140 nM
COc1ccc2c(Cc3ccccc3F)c3n(c(=O)c2c1OC)CCc1cc2c(cc1-3)OCO2 |  |  |  | IC50 | 2700 nM
CC1=CC(=O)C(C(C)C)=CC1=O | fluorescence |  | pH 7.4 | IC50 | 1200 nM
CCCCC1=NC2(CCCC2)C(=O)N1Cc1ccc(-c2ccccc2S(=O)(=O)Nc2noc(C)c2C)c(COCC)c1 |  |  |  | Ki | 6330 nM
CCc1cc(/C(C)=N/OCc2ccc(C3CCCCC3)c(C(F)(F)F)c2)ccc1CN1CC(C(=O)O)C1 |  | human, liver microsomes | 20 min, testosterone probe | IC50 | 600 nM
COc1ccn2c(Nc3ccccc3F)c(-c3ccncn3)nc2c1 |  |  |  | IC50 | 270 nM
Nc1nc(N)c2nc(C(=O)NCc3cccc(C(F)(F)F)c3)cnc2n1 | luciferase |  |  | IC50 | 13800 nM
COc1ccc2c(Cc3ccccc3F)c3[n+](cc2c1OC)CCc1cc2c(cc1-3)OCO2 |  |  |  | IC50 | 800 nM
COC(=O)C1CCN(C(=O)c2ccc(SCc3cnc4nc(N)nc(N)c4n3)nc2)CC1 | luciferase |  |  | IC50 | 11700 nM
O=C(NCCN1CCCC1)c1cc(-c2ccc(CN3CCOCC3)cc2)nc2ccc(F)cc12 |  | human, liver microsomes | midazolam probe | IC50 | > 100000 nM
Cc1ccc2nc(-c3ccccc3)c(CNc3ccc(F)cc3)n2c1 |  |  |  | IC50 | 270 nM
Nc1nc(N)c2nc(CNc3ccc(C(=O)c4ccccc4)cc3)cnc2n1 | luciferase |  |  | IC50 | 43700 nM
